Measured values published in ChEMBL document CHEMBL4513216, “Probing the Open Global Health Chemical Diversity Library for Multistage-Active Starting Points for Next-Generation Antimalarials” (ACS Infect Dis, 2020).

Assay: Toxicity liver stage against HepG2, at 10uM
Format: cell-based
Set-up: test concentration 10 uM, cell line HepG2-A16-CD81EGFP
Settings: human, HepG2-A16-CD81EGFP cells; read-out: INHIBITION
Procedure, shortened: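 Uninfected HepG2-A16-CD81EGFP cells, 3 × 10^3 per well, 1536-well, plated on prespotted compound at 10 μM final, parasite-free screening media added to match infected plates; puromycin 10 μM positive, DMSO 0.5% negative; run in parallel with 48 h PbLuc assay at 37 °C, 5% CO2; viability by CellTiter-Glo luminescence, normalized to controls.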

Row | SMILES | cytotoxicity at 10 µM [%]
1 | Cn1ccc2c(-c3cc(N4CCOCC4)ncn3)ccnc21 | 2.64
2 | Cn1cc(C(=O)N2C[C@@H]3CN(S(C)(=O)=O)CCO[C@@H]3C2)cn1 | 8.9
3 | CC(=O)N(Cc1ncc(C)o1)C1CCN(Cc2cc(C)on2)C1 (configuration not stated) | -5.03
4 | COCC(=O)N1CCCC(C(=O)N(C)CCn2ccnc2C)C1 (configuration not stated) | 0.707
5 | CCc1n[nH]c(C2CN(CC(=O)N(C)Cc3ccco3)CCO2)n1 (configuration not stated) | 1.07
6 | CC(C)COc1cccc(-c2nc3c([nH]2)CCNC3)c1 | 4.48
7 | CCOCCCNC(=O)Cc1cccc(F)c1 | 12.1
8 | OCCn1nccc1C1CCN(CCOc2cccc(F)c2)CC1 | -10.8
9 | COc1cc(N2CCC3(CC(=O)N(Cc4csc(C)n4)C3)C2)ncn1 (configuration not stated) | -104
10 | Cc1ccc(CNCC2CCCN2c2cccnn2)s1 (configuration not stated) | -4.38
11 | Cc1nc(CN2CCC3(CC2)NC(=O)CC3c2ccccc2)cs1 (configuration not stated) | 4.33
12 | O=C1NC[C@@]2(C(=O)O)CN(Cc3cccc(CN4CCOCC4)c3)C[C@@H]12 | -7.98
13 | CC(C)c1cc(NC(=O)c2cccnc2)[nH]n1 | -4.24
14 | CC(NC(=O)Cn1cccnc1=O)c1ccc(C(F)(F)F)cc1 (configuration not stated) | 8.2
15 | O=C(Nc1nc2c(s1)CN(S(=O)(=O)C1CC1)CC2)c1c(F)cccc1F | -14.1
16 | NC(=O)N1CCCN(Cc2cc(F)cc(Br)c2)CC1 | 9.91
17 | Cc1ccc([C@@H]2CN(C(=O)CCc3cc(Cl)no3)C[C@H]2N(C)C)cc1 | 6.74
18 | Cn1ncc2c1C(COCC1CC1)CN(Cc1ccc(F)cc1)C2 (configuration not stated) | 1.23
19 | CC(C)Cc1nc(CCn2cncn2)n(-c2ccc3c(c2)OCCO3)n1 | 12.5
20 | CCC(CNC(=O)c1nc(=O)[nH][nH]1)Oc1cccc(F)c1 (configuration not stated) | -6.76
21 | CC(C)c1nnc2ccc(N3CCC(C(=O)NC4CC4)CC3)nn12 | -5.01
22 | O=C(NCC1CCC2(CC1)OCCO2)c1ccncc1F | 14.4
23 | O=C(Cc1ccc(F)cc1)NCC1CCN(Cc2ccsc2)CC1 | -7.15

Row | SMILES | cytotoxicity at 10 µM [%]
24 | Cc1cc2cc(CNC3CCN(CC4CCOC4)CC3)oc2cc1C (configuration not stated) | -8.14
25 | N#Cc1ccc(OC2CCN(C(=O)c3ccc(Br)o3)CC2)nc1 | 11.2
26 | Cc1nc(CNC(C)c2ccc(S(=O)(=O)N(C)C)cc2)no1 (configuration not stated) | -4.32
27 | Cc1cc(C[C@@H]2COC[C@@H]2NC(=O)CN2CCOC2=O)on1 | -0.6
28 | O=C(c1scc2c1OCCO2)N1CCC(Cc2cccc(CO)c2)C1 (configuration not stated) | 6.01
29 | CCS(=O)(=O)N1CCN(C(C)c2ccccc2OC)CC1 (configuration not stated) | 4.55
30 | CCc1nccn1C1CCCN(C(=O)c2cnc3ccccc3n2)C1 (configuration not stated) | -4.61
31 | CC(C)NC(=O)CC1[C@H]2CN(C(=O)Cc3ccccn3)C[C@@H]12 (some centres not stated) | 12
32 | COc1cccc(CNc2c(O)c(=O)c2=O)c1 | 5.78
33 | COc1ccc(C2CCCN2C(=O)CCNc2ncccn2)cc1 (configuration not stated) | -13.9
34 | Cc1ccc(CN2CCCC3(CCCC(=O)N3)C2)s1 (configuration not stated) | -0.361
35 | Fc1ccc(CN2CCCC2Cn2cncn2)c2ncccc12 (configuration not stated) | 11.7
36 | COCc1nc2ncc3c(=O)n(-c4cccc(OC)c4)ccc3n2n1 | 8.99
37 | COCC(=O)NCCc1nc(N(C)C)ncc1-c1ccncc1 | -3.46
38 | Cc1noc(CN2CCN(c3cncc(Cl)n3)CC2)n1 | 2.74
39 | Cc1nnc(NC(=O)NC2CCCc3c2cnn3CCO)s1 (configuration not stated) | 6.66
40 | CCCn1c(SCC(N)=O)nnc1-c1csc2c1CCCC2 | -1.42
41 | CN1CCCc2sc(C(=O)NC3CC3)nc21 | -149
42 | CN(C)Cc1cnc2n1CCN(C(=O)C1CC=CC1)CC2 | -81.3
43 | Cn1cc(-c2ccnc(NCC3CC3)n2)cn1 | -134
44 | C[C@H](O)CNc1cc(-c2ccncc2)ncn1 | -11.1
45 | CCCOCC(=O)Nc1ncc(I)cc1C | 1.46
46 | CS(=O)(=O)N1Cc2nccn2CC(CN2CCCC2=O)C1 (configuration not stated) | 5.8

Row | SMILES | cytotoxicity at 10 µM [%]
47 | OC1(CN2CCC(Oc3cccc(C(F)(F)F)c3)CC2)CNCCOC1 (configuration not stated) | -5.43
48 | CCCn1c(C)c(CC(=O)NCCOC)c2c1CC(C)(C)CC2=O | -1.01
49 | CN1CCN(C[C@@H]2CN(C(=O)CCc3cn[nH]c3)C[C@@H]2CO)CC1 | -0.973
50 | CC(C)OCc1ccccc1CNC(=O)C(C)(C)C | -8.11
51 | CC(Oc1cc(Cl)cc(Cl)c1)C(=O)NCCC(=O)N(C)C (configuration not stated) | -6.51
52 | CC(C)(C)n1nnnc1CN(CCc1ccccc1)Cc1ccccc1 | 4.91
53 | CCCn1cc(C(=O)NCCC(=O)NC2CCCCC2)c(C)n1 | -3.31
54 | Cc1cc(C)n(CCNC(=O)c2ncc[nH]2)c(=O)n1 | 2.84
55 | CCOc1cc(C)nc(N2CCN(C(=O)c3cc(Cl)c[nH]3)CC2)n1 | 6.81
56 | CCc1ccc(C(=O)N2CCC(c3nncn3CC)CC2)cc1 | -2.95
57 | Cn1nnc2c1CCN(Cc1ccccn1)C2COCc1ccccc1 (configuration not stated) | -117
58 | CCN1CCN(S(=O)(=O)c2ncn(C)c2Cl)CC1 | 20.9
59 | COCc1ccccc1C(=O)N1CCC(CNC(=O)OC(C)(C)C)C1 (configuration not stated) | 10.1
60 | COCCNC(=O)Nc1ccc(CN2CCOC2=O)cc1 | -4.62
61 | Cc1ccoc1C(=O)N1C[C@H](OCC2CC2)[C@H]2OCCC[C@H]21 | 2.89
62 | CSc1ccc(CNC(=O)C2CC(=O)N(C(C)(C)C)C2)cc1 (configuration not stated) | 4.69
63 | COCC(=O)N(Cc1ccc2cc[nH]c2c1)C1CC1 | -5.54
64 | CC(C)OCCS(=O)(=O)N1CCCC1c1cccc(N(C)C)c1 (configuration not stated) | -1.22
65 | CN(Cc1ccccn1)C1CCC[C@@H]2CN(CC3CC3)C[C@H]12 (some centres not stated) | -113
66 | COc1ccc(S(=O)(=O)NC(=O)c2c(C)noc2C(C)C)cc1OC | -2.23
67 | CNC(=O)CCCNCc1c(C)nn(C)c1N(C)C | -8.18
68 | CCc1ccc(C(=O)Nc2cccc(CN3CCCC3C(N)=O)c2)cc1 (configuration not stated) | -0.268
69 | CC(Cn1cccn1)NCc1csc(-c2ccc3c(c2)OCO3)n1 (configuration not stated) | -26

Row | SMILES | cytotoxicity at 10 µM [%]
70 | Cc1cc(-c2ccnn2C)nc(C2CCN(S(C)(=O)=O)CC2)n1 | 0.425
71 | CCCn1nc2c(cc1=O)CN(CC1CCCCO1)CC2 (configuration not stated) | 12.5
72 | Cc1sc(N)nc1-c1ccc(Cl)cc1 | -2.75
73 | CCc1nc2ccccc2c(=O)n1CC1(O)CCN(CC(=O)OC)CC1 | -4.99
74 | CC(=O)N1N=C(c2ccco2)OC1C(=O)NCC(C)C (configuration not stated) | -5.31
75 | Cc1ccc(S(=O)(=O)NC2CCC(=O)NC2)cc1Br (configuration not stated) | -2.38
76 | Cc1ccc(NC(=O)CN[C@H](C(N)=O)C(C)C)cc1F | 11
77 | COc1ccccc1CNC(=O)N1CCCC(NS(C)(=O)=O)C1 (configuration not stated) | 5.05
78 | CCc1ccc(C(=O)N2CCCN(Cc3csc(CC)n3)CC2)o1 | -1.86
79 | Cc1ccc(C(O)CNC(=O)NCc2nc(C)cs2)cc1 (configuration not stated) | -13.3
80 | Cc1nc2c(c(NCc3ccc(-c4ccccn4)s3)n1)CCNCC2 | -59.5
81 | CCOCC(=O)Nc1ccc(-n2ccc(C(N)=O)n2)cc1 | -5.27
82 | CCOC(=O)CCC(=O)N1CCC(CSCc2ccco2)CC1 | -10.3
83 | CCc1ccc(C(COC)NC(=O)c2ccc(NC(C)=O)cc2)o1 (configuration not stated) | -3.91
84 | CSc1nccn1-c1cccc(C(=O)NCCC(=O)NC(C)C)c1 | 0.153
85 | c1cnc(NCC2Cn3nnc(-c4ccsc4)c3CO2)nc1 (configuration not stated) | -73.3
86 | CC(C)CCN1C[C@@H]2C[C@H](C(=O)N3CCCC3)[C@H](C1)O2 | 4.82
87 | CC[C@@H]1N(CC2CCOCC2)CCC[C@]12CCC(=O)N2 | 18.1
88 | Cc1cc(C(=O)N2C[C@@H](C(=O)O)[C@H](c3ccccc3C)C2)c(C)o1 | 16.8
89 | O=C(CC1CN(Cc2ccccc2)CCO1)NC1CCSCC1 (configuration not stated) | -15.1
90 | CC(=O)N1CCCc2cc(NC(=O)NCCc3cnn(C)c3)ccc21 | -5.42
91 | COc1c(CNC2(c3ccc(Cl)cc3)CCC2)c(C)nn1C | 4.22
92 | Cc1cc(-c2nn(C)c(Cl)c2CN2CCCCC(N)C2)no1 (configuration not stated) | -2.1

Row | SMILES | cytotoxicity at 10 µM [%]
93 | Cc1cc(NC(=O)CN2CCN(c3nc(C)cs3)C(C)C2)on1 (configuration not stated) | -1.81
94 | Cc1cccc(NC(=O)CN(C)C(=O)c2ccc(-n3cccc3)nc2)n1 | -4.4
95 | COc1cccc(-n2cc(-c3ccnc(N[C@H](CO)C(C)C)n3)cn2)c1 | -2.04
96 | Cc1ccc([C@@H]2CN(C(=O)c3ccsc3)C[C@H]2NC(=O)C2CC2)cc1 | 2.93
97 | CSCC[C@H](NC(=O)Cn1ccc2c(Cl)cccc21)C(=O)O | 4.18
98 | CC[C@@H](Cn1ncc2ccccc2c1=O)NC(=O)c1ccco1 | 8.44
99 | CCOCC(=O)Nc1cc(C)cnc1OC | 4.04
100 | CCC(c1ccc(F)cc1)S(=O)(=O)CCO (configuration not stated) | -136
101 | Cc1ncsc1CCC(=O)NCc1cc2n(n1)CCN(C(=O)N(C)C)C2 | 15.3
102 | Cc1cc(C(=O)NCc2ccc(N3CCCC(C(N)=O)C3)cc2)no1 (configuration not stated) | -3.37
103 | O=C(NCCc1ccccc1)NCC(O)c1cccs1 (configuration not stated) | -11.9
104 | Cc1noc(C(C)C)c1C(=O)NCC1CCCN1Cc1ccccc1 (configuration not stated) | -4.45
105 | Cn1ncc2c(=O)[nH]c(CN3CCCC3Cc3ccccc3)nc21 (configuration not stated) | -6.56
106 | COCCN1C(=O)CO[C@@H]2CN(S(=O)(=O)c3ccccc3)C[C@H]21 | 0.975
107 | Cc1cc(C)nc(Nc2cccc(C3CCCN(C)C3)n2)n1 (configuration not stated) | -4.45
108 | CC(CO)N1CCN(C(=O)OC(C)(C)C)CC1 (configuration not stated) | -7.85
109 | NC(=O)CN1CCC(c2cc(C(F)(F)F)n3ccnc3n2)CC1 | -2.28
110 | Cc1ccc2cc(C(=O)N3CCC(Nc4cccnn4)CC3)[nH]c2c1 | -21
111 | Cc1ccc(CN(Cc2ccccn2)C2CC(C)(C)NC(C)(C)C2)s1 | 2.7
112 | Cc1cc(NC(=O)c2ccccc2Br)n(C)n1 | -6.61
